Only some compounds are listed: those with a hit (about 4.2% of all), similar ones and a draw of the others.
OX1R antag-1 = OX1R (HCRTR1) antagonists, primary screen, fluorescence, CHO/OX1R cells, Fluo-8 calcium, orexin A | Orexin/Hypocretin receptor type 1 (Homo sapiens), O43613 | Fluo-8 calcium fluorescence | inhibition, % at 5 µM | 330,000 compounds, 0.43% hits | AID 434989, 2010;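 active = inhibition above its plate's threshold, mean inhibition of all tested compounds on the plate plus 3 SD, cut at about 37% in these data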;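 also: 0% = orexin A challenge wells and 100% = SB-334867-A antagonist wells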
CHO parental Ca = ATP-evoked calcium signal inhibitors, parental CHO, primary screen, counter-screen for OX1R antagonist project, cell-based, fluorescence, Fluo-8 calcium dye. parental CHO-K1, ATP-induced calcium, Fluo-8 fluorescence. inhibition, % at 5.6 µM. 330,000 compounds, 0.63% hits. AID 463079, 2010;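 active = inhibition above that plate's mean sample inhibition plus 3 SD, cut at about 26% in these data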;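 also: 0% = ATP-challenged DMSO wells and 100% = DMSO wells without ATP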
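Material: parental CHO cells / Compound: single nominal dose of 5.6 µM per compound / Signal: Fluo-8 fluorescence / Replicates: singlicate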
TAAR1 ag = human TAAR1 agonists, primary screen, Fluo-8 calcium fluorescence, CHO RD-HGA16 cells; AID 624467, 2012; vehicle wells 0%, saturating PEA agonist 100%; activation, % at 3 µM; 360,000 compounds, 0.99% hits;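 active = activation above the mean activation of all test compounds in the run plus 3 SD, cut at about 38% in these data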
Target sequence (Q96RJ0 whole entry, looked up): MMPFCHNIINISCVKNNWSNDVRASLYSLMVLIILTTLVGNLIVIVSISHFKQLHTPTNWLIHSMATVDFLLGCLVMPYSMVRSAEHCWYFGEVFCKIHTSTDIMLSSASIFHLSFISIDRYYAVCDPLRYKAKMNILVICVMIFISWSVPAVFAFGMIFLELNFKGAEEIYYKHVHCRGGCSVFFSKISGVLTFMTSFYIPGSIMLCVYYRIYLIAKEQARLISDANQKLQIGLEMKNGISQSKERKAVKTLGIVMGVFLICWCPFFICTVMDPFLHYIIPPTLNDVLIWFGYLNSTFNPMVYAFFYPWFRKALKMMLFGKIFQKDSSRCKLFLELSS
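test system = CHO RD-HGA16 cells carrying human TAAR1 plus Gα16 | schedule = 17-24 h seeding, 75 min 37 °C dye, 30 min RT | compound dosing = 3 µM single concentration | control set = DMSO and PEA EC100 | replicates = n 1 | signal = Fluo-8 fluorescence, 5 s baseline then 140 s kinetic read | measure = percent activation vs PEA EC100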
GalR3 antag = GalR3 antagonists in HEK293 cells, primary screen, cell-based, fluorescence readout; Galanin receptor type 3 (Homo sapiens), O60755; HEK293 GalR3-CNG cAMP membrane potential fluorescence; galR3 body fused to GalR1 C-terminus; inhibition, % at 3 µM; 360,000 compounds, 0.44% hits; AID 651719, 2012;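 active = inhibition above the screen-wide average plus 3 SD, cut at about 13% in these data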;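 also: forskolin and galanin both at EC90 stimulate the cells; cAMP rise reported by CNG channel membrane potential dye signal; 0% = forskolin plus galanin with DMSO and 100% = forskolin alone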
Target sequence (O60755 1-299 limits assumed): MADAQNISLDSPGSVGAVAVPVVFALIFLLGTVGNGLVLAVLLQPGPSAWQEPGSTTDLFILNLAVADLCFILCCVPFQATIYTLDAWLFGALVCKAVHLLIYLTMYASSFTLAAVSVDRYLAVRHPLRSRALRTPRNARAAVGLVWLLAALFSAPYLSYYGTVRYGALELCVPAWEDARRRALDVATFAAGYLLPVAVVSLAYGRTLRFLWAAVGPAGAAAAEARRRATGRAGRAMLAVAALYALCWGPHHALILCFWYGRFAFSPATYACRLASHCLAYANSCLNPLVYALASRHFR
OX1R antag-2 = antagonists of human orexin 1 receptor (OX1R). Orexin/Hypocretin receptor type 1 (Homo sapiens), O43613. AID 485270, 2010. inhibition, % at 6.6 µM. 330,000 compounds, 1.8% hits. OX1R-expressing cells, FRET antagonist read-out; in the data active = inhibition mostly above about 38%, no sharp cut-off; inactive = mostly below about 40%;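 also: 0% = agonist challenge alone and 100% = reference antagonist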
TAAR1 antag = human TAAR1 antagonists, primary screen, Fluo-8 calcium fluorescence, CHO RD-HGA16 cells | Trace amine-associated receptor 1 (Homo sapiens), Q96RJ0 | antagonist | inhibition, % at 3 µM | 360,000 compounds, 1.5% hits | AID 624466, 2012;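 active = inhibition above a per-plate cutoff, the mean inhibition of test compounds on that plate plus 3 SD, cut at about 49% in these data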;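 also: 0% = DMSO plus EC80 beta-PEA response and 100% = DMSO alone without agonist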
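Test system: hTAAR1-expressing CHO RD-HGA16 cells, Gα16-coupled; Probe or stimulus: EC80 β-phenethylamine stimulus; Compound dosing: single nominal final test compound concentration of 3 µM; Timing: 140 s kinetic read after compound, 140 s after agonist; Signal: Fluo-8 calcium-sensitive fluorescence; Measure: % inhibition of agonist calcium response; Controls: DMSO and EC80 PEA controls.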
OX1R Ca confirm = OX1R (HCRTR1) antagonists, confirmation, fluorescence, CHO/OX1R cells, Fluo-8 calcium, orexin A. AID 492963, 2010. shares compounds with OX1R antag-1. orexin A calcium Fluo-8 fluorescence. 1,100 compounds, 38% hits. inhibition, % at 5 µM; in the data active = inhibition above about 29%;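 also: 0% = agonist challenge alone and 100% = reference antagonist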
CHO Ca counter = ATP-evoked calcium inhibition in parental CHO, counter-screen for OX1R antagonist project, cell-based, fluorescence, CHO-K1, triplicate | shares compounds with OX1R antag-1 | ATP-induced calcium, Fluo-8 fluorescence | inhibition, % at 5.6 µM | 1,100 compounds, 9.3% hits | AID 492965, 2010;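 active = inhibition above a per-plate limit, the mean inhibition of that plate's test compounds plus 3 SD, cut at about 25% in these data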;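 also: 0% = ATP challenge with DMSO and 100% = DMSO without ATP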
OX1R HTRF conf = OX1R (HCRTR1) antagonists, confirmation, cell-based, HTRF | shares compounds with OX1R antag-2 | inhibition, % at 6.6 µM | OX1R-expressing cells, HTRF antagonist assay | 1,800 compounds, 49% hits | AID 492964, 2010; in the data active = inhibition above about 55%;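 also: CHO cells expressing OX1R stimulated with orexin A at about EC80; 0% = agonist challenge alone and 100% = reference antagonist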
CHO-K1 HTRF cnt = signal inhibition in parental CHO-K1 cells, counter-screen for OX1R antagonist project, cell-based, HTRF; inhibition, % at 6.6 µM; 1,800 compounds, 48% hits; AID 493232, 2011; HTRF counterscreen; shares compounds with OX1R antag-2; in the data active = inhibition above about 17%;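 also: 0% = agonist challenge with vehicle and 100% = vehicle alone without agonist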
* hit, by the source's call.

Results for CC(/C=N/NC(=O)c1cc(-c2cccs2)[nH]n1)=C\c1ccccc1 ?
OX1R antag-1: 45*; CHO parental Ca: -15; TAAR1 ag: 15; GalR3 antag: -5; OX1R antag-2: 88*; TAAR1 antag: 35; OX1R Ca confirm: 45*; CHO Ca counter: -2; OX1R HTRF conf: 73*; CHO-K1 HTRF cnt: 11

What do the screens show for `COc1cccc2[nH]c3c(N4CCc5ccccc5C4)ncnc3c12`?
OX1R antag-1: -22; CHO parental Ca: -22; OX1R antag-2: 13

Results for Cc1ccc(-n2c(=O)c3cc4c(=O)n(-c5ccc(C)c(C)c5)c(=O)c4c(C(=O)c4ccc(C(=O)O)cc4)c3c2=O)cc1C ?
OX1R antag-1: 17; CHO parental Ca: 0; TAAR1 ag: 1; GalR3 antag: -8; OX1R antag-2: 20; TAAR1 antag: -7

What do the screens show for `NC(=S)N/N=C/c1ccccc1OCc1cccc(Cl)c1`?
OX1R antag-1: 54*; CHO parental Ca: -5; OX1R antag-2: 81*; OX1R Ca confirm: 35*; CHO Ca counter: 2; OX1R HTRF conf: 81*; CHO-K1 HTRF cnt: 14

How did COc1ccc(COC(=O)c2cccc(S(=O)(=O)N3CCN(C(C)=O)CC3)c2)cc1 do in these assays?
OX1R antag-1: 29; CHO parental Ca: 14; TAAR1 ag: 9; GalR3 antag: -5; OX1R antag-2: 28; TAAR1 antag: 11; OX1R Ca confirm: 11; CHO Ca counter: 1

Results for COc1ccc(C(=O)N(c2ccccc2)C2C=CS(=O)(=O)C2)cc1 (configuration not stated) ?
OX1R antag-1: -9; CHO parental Ca: 3; TAAR1 ag: 1; GalR3 antag: -5; OX1R antag-2: 3; TAAR1 antag: 5

Results for Cc1cc(C)c2nc(NC(=O)CN3C(=O)NC4(CCCC4)C3=O)sc2c1 ?
OX1R antag-1: 30; CHO parental Ca: -12; TAAR1 ag: 5; GalR3 antag: -3; OX1R antag-2: 69*; TAAR1 antag: -4; OX1R Ca confirm: 18; CHO Ca counter: -3; OX1R HTRF conf: 52; CHO-K1 HTRF cnt: 0

How did COc1ccccc1N=c1scc(-c2ccc3c(c2)NC(=O)CO3)n1CC1CCCO1 (configuration not stated) do in these assays?
OX1R antag-1: -21; CHO parental Ca: -22; TAAR1 ag: 11; GalR3 antag: 0; OX1R antag-2: 29; TAAR1 antag: 43

How did Cc1ccc(Cl)cc1N1CCN(C(=O)c2ccc3c(c2)CCN3S(C)(=O)=O)CC1 do in these assays?
OX1R antag-1: 31; CHO parental Ca: 13; TAAR1 ag: 4; GalR3 antag: -7; OX1R antag-2: 16; TAAR1 antag: 12; OX1R Ca confirm: -2; CHO Ca counter: -5

How did NC(=O)c1cc[n+](Cc2ccc([N+](=O)[O-])cc2)cc1 do in these assays?
OX1R antag-1: 10; CHO parental Ca: 3; TAAR1 ag: 2; GalR3 antag: -10; OX1R antag-2: 52; TAAR1 antag: 13

Results for COc1cccc(NC(=O)[C@@H]2CCCN2S(=O)(=O)c2cccc3cccnc23)c1 ?
OX1R antag-1: 47*; CHO parental Ca: -15; TAAR1 ag: 5; GalR3 antag: -8; OX1R antag-2: 84*; TAAR1 antag: 5; OX1R Ca confirm: 50*; CHO Ca counter: 6; OX1R HTRF conf: 84*; CHO-K1 HTRF cnt: 1

What do the screens show for `COC(=O)COc1ccccc1C(N)=O`?
OX1R antag-1: -23; CHO parental Ca: -3; TAAR1 ag: 16; GalR3 antag: -5; OX1R antag-2: 6; TAAR1 antag: -7

How did CCCn1nnc(NC(=S)NC(=O)/C=C/c2ccco2)n1 do in these assays?
OX1R antag-1: -13; CHO parental Ca: -13; TAAR1 ag: 1; GalR3 antag: -1; OX1R antag-2: 5; TAAR1 antag: -26

What do the screens show for `Cc1ccc(OCC(O)Cn2c(=N)n(Cc3ccccc3)c3ccccc32)cc1` (configuration not stated)?
OX1R antag-1: 13; CHO parental Ca: 10; TAAR1 ag: 27; GalR3 antag: -10; OX1R antag-2: 0; TAAR1 antag: -2

What do the screens show for `COc1cccc2sc3cc(C#CC4(O)CCCCC4)ccc3c(=O)c12`?
OX1R antag-1: 87*; CHO parental Ca: -4; TAAR1 ag: 21; GalR3 antag: -4; OX1R antag-2: 80*; TAAR1 antag: 39; OX1R Ca confirm: 55*; CHO Ca counter: -13; OX1R HTRF conf: 87*; CHO-K1 HTRF cnt: 15

What do the screens show for `Fc1ccc2nc3[nH]c4ccccc4c3nc2c1`?
OX1R antag-1: 36; CHO parental Ca: 7; TAAR1 ag: 7; GalR3 antag: -5; OX1R antag-2: 98*; TAAR1 antag: -10; OX1R Ca confirm: 10; CHO Ca counter: -3; OX1R HTRF conf: 64*; CHO-K1 HTRF cnt: 2

Results for COc1ccc(/C=N/NC(=O)c2ccc3ccccc3c2)cc1OS(=O)(=O)c1ccc(NC(C)=O)cc1 ?
OX1R antag-1: 60*; CHO parental Ca: 18; TAAR1 ag: 12; GalR3 antag: 3; OX1R antag-2: 63*; TAAR1 antag: 74*; OX1R Ca confirm: 41*; CHO Ca counter: 13; OX1R HTRF conf: 53; CHO-K1 HTRF cnt: -1

How did CC[C@]12c3[nH]c4cc(-c5ccco5)ccc4c3CCN1C(=O)[C@@H](CC(=O)NC/C=C(\C)CCC=C(C)C)C[C@@H]2C(=O)N1CCN(C(=O)c2ccco2)CC1 do in these assays?
OX1R antag-1: 94*; CHO parental Ca: -14; OX1R antag-2: 58*; OX1R Ca confirm: 74*; CHO Ca counter: -2; OX1R HTRF conf: 76*; CHO-K1 HTRF cnt: 0

What do the screens show for `CN(C)c1ccc(NC(=S)c2ccc3ccccc3n2)cc1`?
OX1R antag-1: 58*; CHO parental Ca: 0; TAAR1 ag: -2; GalR3 antag: 3; OX1R antag-2: 93*; TAAR1 antag: -10; OX1R Ca confirm: 29; CHO Ca counter: 14; OX1R HTRF conf: 85*; CHO-K1 HTRF cnt: 9
